Screening data as filed in PubChem BioAssay.
The full list was thinned out, with hits kept by preference.
XiGFP reactiv = X-chromosome reactivation activator; activation, % at 7.58 µM; 360,000 tested, 0.055% active; XiGFP mouse fibroblasts, % GFP-positive cells imaging, 3 d; cells co-treated with 5-aza-dC sensitizer; scaled so ellipticine positive control = 100%;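 active means mean normalized replicate activation at least 10% and every replicate at or above 10%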;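 further: 0% = median of on-plate neutral control wells and 100% = ellipticine 6 µM median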
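assay system = SV40-immortalized XiGFP fibroblast cells, line 68-5-11 | buffer or medium = DMEM plus 5-aza-dC sensitizer | doses = single-point pinned compound dosing | times = 3-day compound exposure, then 15 min fixation at room temperature | benchmarks = positive control ellipticine, 6 µM final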
E-sel inducer = E-selectin induction on HUVECs; P16581; HUVEC E-selectin immunofluorescence imaging; normalized: neutral wells 0, TNF-alpha wells 100; activation, % at 7.58 µM; 260,000 tested, 0.37% active;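 active means mean E-selectin-positive cell signal at least 10% of the positive control, reached in at least 60% of replicates, without over 20% cell loss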
Target sequence (P16581 whole entry, looked up): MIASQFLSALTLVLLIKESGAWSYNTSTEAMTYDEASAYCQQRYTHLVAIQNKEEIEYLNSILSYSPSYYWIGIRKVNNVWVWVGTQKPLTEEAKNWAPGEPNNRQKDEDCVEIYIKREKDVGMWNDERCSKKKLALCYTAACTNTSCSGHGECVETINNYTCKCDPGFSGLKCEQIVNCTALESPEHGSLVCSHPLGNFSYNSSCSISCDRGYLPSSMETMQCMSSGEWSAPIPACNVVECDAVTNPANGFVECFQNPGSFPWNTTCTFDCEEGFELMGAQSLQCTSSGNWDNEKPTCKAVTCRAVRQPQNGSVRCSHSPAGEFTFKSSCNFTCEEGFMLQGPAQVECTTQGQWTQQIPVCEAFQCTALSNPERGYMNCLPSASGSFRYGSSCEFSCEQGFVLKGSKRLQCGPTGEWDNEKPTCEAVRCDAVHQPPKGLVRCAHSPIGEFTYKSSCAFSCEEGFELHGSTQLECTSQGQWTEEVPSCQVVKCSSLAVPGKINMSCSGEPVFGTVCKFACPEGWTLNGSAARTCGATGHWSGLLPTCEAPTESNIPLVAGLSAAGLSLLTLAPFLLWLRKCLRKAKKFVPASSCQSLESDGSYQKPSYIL
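System: HUVEC, human umbilical vein endothelial cells; quantity: 3,000 cells/well; buffer or medium: EGM-2 medium, gelatin-coated wells; dosing: single-point compound dose; detection: immunofluorescence imaging; evaluation: % PE-positive cells; benchmarks: TNF-alpha, DMSO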
Numbers without * were called inactive; . = no result given.

SMILES | XiGFP reactiv | E-sel inducer
C[C@@H]1CN([C@H](C)CO)C(=O)Cc2cc(NC(=O)Cc3cn(C)c4ccccc34)ccc2O[C@@H]1CN(C)C(=O)Nc1ccc(C(F)(F)F)cc1 | -1 | -7
CCCCn1c(N)c(N(CCOC)C(=O)c2ccc3c(c2)C(=O)N(c2ccccc2C)C3=O)c(=O)[nH]c1=O | 0 | 0
CC(C)CN(CCNC(=O)c1cn(C)c2ccc(S(=O)(=O)N3CCCC3)cc2c1=O)CC(C)C | 0 | 0
C[C@@H]1CN([C@@H](C)CO)C(=O)c2ccccc2-c2ccccc2CO[C@H]1CN(C)S(=O)(=O)c1cccs1 | 0 | 0
C[C@@H]1CN([C@H](C)CO)C(=O)Cc2cc(NS(C)(=O)=O)ccc2O[C@@H]1CN(C)S(=O)(=O)c1cccs1 | -1 | 0
CO[C@@H]1CC[C@@H]2CCOc3ccc(C#N)cc3C(=O)N(C)CCCC(=O)N(C)C[C@@H]1O2 | 0 | 0
C[C@H](CO)N1C[C@H](C)[C@H](CN(C)C(=O)Nc2ccc3c(c2)OCO3)Oc2c(NC(=O)Nc3ccc(C(F)(F)F)cc3)cccc2C1=O | -1 | 0
Cc1cc(C(=O)N/N=C/C=C/c2ccc([N+](=O)[O-])cc2)n[nH]1 | 0 | 54*
O=S(=O)(Nc1ncccn1)c1ccc(NC(=S)N2CCN(c3cccc(C(F)(F)F)c3)CC2)cc1 | 0 | 0
CCC(=O)N1[C@@H](CO)[C@@H]2c3ccccc3N(C(=O)c3ccc4c(c3)OCO4)C[C@@H]21 | 0 | 0
COc1cc(NC(=S)N2CCN(C)CC2)c(OC)cc1Cl | 0 | .
C[C@@H]1CN([C@H](C)CO)C(=O)c2c(c3ccccc3n2C)-c2ccccc2CO[C@@H]1CN(C)C(=O)Nc1ccnc(N2CCOCC2)c1 | 0 | 3
CC(=O)N(C1=C(Cl)C(=O)c2ccccc2C1=O)C1CCCCC1 | 4 | 36*
CCNC(=O)C[C@H]1CC[C@H]2[C@@H](COC[C@@H](O)CN2S(=O)(=O)c2ccc(Oc3ccccc3)cc2)O1 | 0 | 0
COc1ccc(NS(=O)(=O)c2ccc3c(c2)CCCN3C(C)=O)cc1 | 0 | 121*
COc1ccccc1NC(=S)N1CCCC1 | 0 | .
CC(C)(C)C(=O)N1CCN(c2ccnc3cc(Cl)ccc23)CC1 | 0 | .
O=C(c1ccc2c(c1)OCO2)N1C[C@H]2[C@@H](c3ccccc31)[C@H](CO)N2Cc1ccccc1Cl | 1 | 0
CC(C)C(OC(=O)c1nsc(Cl)c1Cl)C(=O)NCc1ccccc1 (centres undefined) | 0 | 32*
Nc1nc2ccc([N+](=O)[O-])cc2[nH]1 | 0 | 1
C[C@H]1CN([C@@H](C)CO)C(=O)c2cccc(NS(C)(=O)=O)c2O[C@H]1CN(C)S(C)(=O)=O | 0 | 36*
COc1ccc([C@H]2CC(=O)C=C(c3ccc(CNC(=O)OC(C)(C)C)cc3)C2)cc1 | 0 | 30*
C[C@@H]1CN([C@H](C)CO)C(=O)Cc2cc(NS(=O)(=O)c3ccccc3)ccc2O[C@@H]1CN(C)Cc1ccc(C(F)(F)F)cc1 | 0 | 47*
O=C(Nn1c(-c2ccncc2)nc2ccccc2c1=O)c1ccc(Br)cc1 | 0 | .
Cc1noc(C)c1NC(=O)Nc1cccc2c1O[C@@H](CN(C)S(C)(=O)=O)[C@@H](C)CN([C@H](C)CO)C2=O | 0 | -2
SMILES | XiGFP reactiv | E-sel inducer
COCCN(C(=O)c1ccc2c(c1)C(=O)N(c1ccccc1Cl)C2=O)c1c(N)n(CC(C)C)c(=O)[nH]c1=O | 142* | 0
C[C@H]1CN([C@@H](C)CO)C(=O)c2cc(NC(=O)Nc3ccccc3)ccc2O[C@@H]1CN(C)C(=O)Nc1ccc(C(F)(F)F)cc1 | 0 | 40*
O=C1CN(C(=O)COC(=O)c2cccs2)c2ccccc2N1 | 0 | 80*
C[C@@H]1CN([C@@H](C)CO)C(=O)c2cc(NC(=O)CCN3CCOCC3)ccc2O[C@@H]1CN(C)C(=O)NC1CCCCC1 | 0 | -7
COc1ccc(NC(=O)N(C)C[C@@H]2Oc3ccc(NC(=O)C4CCCCC4)cc3CC(=O)N([C@@H](C)CO)C[C@H]2C)cc1 | 0 | 0
CN(C)c1ccc2c(c1)[C@@H]1C[C@H](CC(=O)O)O[C@H](CO)[C@@H]1O2 | 0 | 1
COc1ccc(/C=C/C(=O)c2ccc([N+](=O)[O-])o2)cc1OC | 14* | 1
Cc1noc(C)c1S(=O)(=O)Nc1ccc2c(c1)C(=O)N([C@H](C)CO)C[C@@H](C)[C@H](CN(C)Cc1ccc3c(c1)OCO3)O2 | 1 | 26*
O=C(C1CCC1)N1CC[C@H]2[C@H](CO)Nc3ccc(C#Cc4cccc(F)c4)cc3[C@H]21 | 0 | -1
C[C@@H]1CN([C@@H](C)CO)C(=O)c2cccc(NS(C)(=O)=O)c2O[C@@H]1CN(C)Cc1ccc2c(c1)OCO2 | 0 | 1
Cc1noc(C)c1NC(=O)Nc1ccc2c(c1)C(=O)N([C@@H](C)CO)C[C@H](C)[C@H](CN(C)S(C)(=O)=O)O2 | 0 | -11
CS(=O)(=O)N1CCc2cc(S(=O)(=O)NCCNS(=O)(=O)c3ccc4c(c3)CCN4S(C)(=O)=O)ccc21 | 0 | 53*
O=C(C[C@@H]1CC[C@H]2[C@@H](COC[C@H](O)CN2Cc2nccs2)O1)NCc1ccccc1 | 0 | 0
CC(=O)N[C@@H]1CC[C@H](CCNC(=O)Nc2ccc(C(F)(F)F)cc2)O[C@@H]1CO | 1 | 0
CC(C)NC(=O)N1CCC(n2nccc2NC(=O)CCOc2ccccc2)CC1 | 0 | 0
COC(=O)C[C@H]1C[C@H]2c3cc(N(C)C)ccc3O[C@H]2[C@@H](CO)O1 | 0 | 0
C/C=C/c1ccc2c(c1)O[C@@H](CN(C)C(=O)c1cnccn1)[C@@H](C)CN([C@H](C)CO)S2(=O)=O | 0 | 0
CCN1C(=O)CS/C1=N\S(=O)(=O)c1ccc(Cl)cc1 | 0 | 1
COc1ccccc1Cc1c(-c2ccc(F)cc2)nc2ccc(Cl)cn12 | 0 | .
CCCN1C[C@H](C)[C@H](OC)CN(C)C(=O)c2cc(NC(=O)C3CCC3)ccc2OC[C@H]1C | 0 | 0
CO[C@H]1CN(C)C(=O)c2ccc(NC(=O)c3ccccc3F)cc2OC[C@H](C)N(C(C)=O)C[C@@H]1C | 0 | 0
CCN(CC)C(=O)CSc1nc2c(sc(=S)n2-c2ccccc2OC)c(=O)n1-c1ccccc1 | 0 | 0
Cc1noc(C)c1S(=O)(=O)Nc1ccc2c(c1)C(=O)N([C@H](C)CO)C[C@H](C)[C@@H](CN(C)Cc1ccc(Cl)c(Cl)c1)O2 | 0 | .
C[C@H]1CN([C@@H](C)CO)C(=O)c2cc(NC(=O)CCCCCC(=O)Nc3ccccc3N)ccc2O[C@H]1CN(C)C(=O)Nc1ccc(F)cc1 | 0 | 44*
N#C/C(=C/c1ccc(-c2ccc(S(N)(=O)=O)cc2)o1)c1nc2ccccc2s1 | 92* | 5
COc1ccc(S(=O)(=O)N(C)C[C@@H]2Oc3ccc(NS(=O)(=O)c4c(C)noc4C)cc3C(=O)N([C@@H](C)CO)C[C@H]2C)cc1 | 0 | 189*
C[C@@H]1CN([C@@H](C)CO)C(=O)Cc2cc(NC(=O)NC3CCCCC3)ccc2O[C@H]1CN(C)C(=O)Nc1ccc2c(c1)OCO2 | 0 | 28*
